ChEMBL document CHEMBL1938388, “Design, synthesis and biological evaluation of new naphtalene diimides bearing isothiocyanate functionality” (Eur J Med Chem, 2012)
Calls of active or inactive are those of the source. The calls are words filed in the database; no cut-off is given here.

How the values were obtained:
[1] = tested on: Jurkat; test: Induction of apoptosis in human Jurkat T cells assessed as decrease in membrane potential at 0.25 to 1 uM after 24 hrs by JC-1 staining-based flow cytometric analysis; format: functional, cell-based
[2] = tested on: Jurkat; test: Induction of apoptosis in human Jurkat T cells assessed as increase in phosphatidylserine level after 24 hrs by flow cytometric analysis; format: functional, cell-based
[3] = tested on: Jurkat; test: Ratio IC50 for sulforaphane to compound for human Jurkat T cells; format: functional
[4] = tested on: Jurkat; test: Induction of apoptosis in human Jurkat T cells assessed as caspase 8 activation after 24 hrs by FAM-LETD-FMK staining-based flow cytometric analysis
[5] = tested on: Jurkat; test: Growth inhibition in human Jurkat T cells assessed as suppression into cell cycle progression at 1 uM after 24 hrs by flow cytometric analysis; format: functional; settings: read-out: GI
Procedure, shortened: (§1)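 Jurkat cells were treated 24 h at graded concentrations, and cell growth inhibition was measured by flow cytometry. Mean ± SEM of at least three independent experiments.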

[6] = tested on: Jurkat; test: Cell cycle arrest in human Jurkat T cells assessed as accumulation at S phase at 0.25 to 0.5 uM after 24 hrs by flow cytometric analysis; format: functional, cell-based
Procedure, shortened: (§2)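 Jurkat cells exposed 24 h to a range of concentrations, fixed in ice-cold ethanol, stained with propidium iodide-containing cell cycle reagent for 30 min at room temperature in the dark; G1, S and G2/M fractions from flow cytometry. Mean ± SEM of four independent experiments.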

[7] = tested on: Jurkat; test: Induction of apoptosis in human Jurkat T cells assessed as decrease in membrane potential at 2 uM after 24 hrs by JC-1 staining-based flow cytometric analysis; format: functional; set-up: scale not given: the % may be the effect or the level left
[8] = tested on: Jurkat; test: Induction of apoptosis in human Jurkat T cells assessed as caspase 8 activation at 0.25 to 1 uM after 24 hrs by FAM-LETD-FMK staining-based flow cytometric analysis
[9] = tested on: Jurkat; test: Growth inhibition in human Jurkat T cells assessed as suppression into cell cycle progression at 1.5 uM after 24 hrs by flow cytometric analysis; format: functional; settings: read-out: GI; procedure, shortened: as §1
[10] = tested on: Jurkat; test: Cell cycle arrest in human Jurkat T cells assessed as accumulation at G1 phase at 0.25 to 0.5 uM after 24 hrs by flow cytometric analysis (reference value: 58%); format: functional; procedure, shortened: as §2
[11] = tested on: Jurkat; test: Cytotoxicity against human Jurkat T cells assessed as decrease in cell viability after 24 hrs by flow cytometric analysis; format: functional, cell-based
Procedure, shortened: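 Jurkat cultures kept in exponential growth (split every third day to 1 × 10^5 cells/ml) were treated for one cell cycle (24 h) at graded concentrations. Viability was read right after treatment by flow cytometry after 5 min propidium iodide-based stain at room temperature. IC50 was interpolated from the dose-response curve; ≥3 independent experiments, mean ± SEM.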

[12] = tested on: Jurkat; test: Cell cycle arrest in human Jurkat T cells assessed as accumulation at G2/M phase at 0.25 to 0.5 uM after 24 hrs by flow cytometric analysis; format: functional, cell-based; procedure, shortened: as §2
[13] = tested on: Jurkat; test: Induction of apoptosis in human Jurkat T cells assessed as decrease in membrane potential after 24 hrs by JC-1 staining-based flow cytometric analysis; format: functional, cell-based
[14] = tested on: Jurkat; test: Induction of apoptosis in human Jurkat T cells assessed as decrease in membrane potential at 0.75 uM after 24 hrs by JC-1 staining-based flow cytometric analysis; format: functional; set-up: scale not given: the % may be the effect or the level left
[15] = tested on: Jurkat; test: Cytotoxicity against human Jurkat T cells assessed as necrotic cells at 0.1 to 16 uM after 72 hrs by flow cytometric analysis; format: functional, cell-based
Procedure, shortened: (§3)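 After 72 h exposure of Jurkat cells, 2 × 10^4 cells were stained with an Annexin V-PE/7-AAD cocktail for 20 min at room temperature in the dark. Necrotic cells were scored by flow cytometry.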

[16] = tested on: Jurkat; test: Cytotoxicity against human Jurkat T cells assessed as necrotic cells at 1 uM after 72 hrs by flow cytometric analysis; format: functional; procedure, shortened: as §3
[17] = tested on: Jurkat; test: Induction of apoptosis in human Jurkat T cells assessed as increase in phosphatidylserine level at 0.25 to 1.5 uM after 24 hrs by flow cytometric analysis; format: functional, cell-based
[18] = tested on: Jurkat; test: Induction of apoptosis in human Jurkat T cells assessed as decrease in membrane potential at 0.5 uM after 24 hrs by JC-1 staining-based flow cytometric analysis; format: functional; set-up: scale not given: the % may be the effect or the level left
[19] = tested on: Jurkat; test: Induction of apoptosis in human Jurkat T cells assessed as increase in necrotic cells at 1.5 uM after 24 hrs by 7-AA staining-based flow cytometric analysis; format: functional, cell-based
[20] = tested on: Jurkat; test: Growth inhibition in human Jurkat T cells assessed as suppression into cell cycle progression at 3 uM after 24 hrs by flow cytometric analysis; format: functional; settings: read-out: GI; procedure, shortened: as §1
[21] = tested on: Jurkat; test: Induction of apoptosis in human Jurkat T cells assessed as increase in necrotic cells at 1 uM after 24 hrs by 7-AA staining-based flow cytometric analysis; format: functional, cell-based
[22] = tested on: Jurkat; test: Cell cycle arrest in human Jurkat T cells assessed as accumulation at G2/M phase at 0.25 to 0.5 uM after 24 hrs by flow cytometric analysis (reference value: 29%); format: functional; procedure, shortened: as §2
[23] = tested on: Jurkat; test: Cell cycle arrest in human Jurkat T cells assessed as accumulation at G1 phase at 0.25 to 0.5 uM after 24 hrs by flow cytometric analysis (reference value: 56%); format: functional; procedure, shortened: as §2
[24] = tested on: Jurkat; test: Induction of apoptosis in human Jurkat T cells assessed as caspase 8 activation at 0.25 to 0.75 uM after 24 hrs by FAM-LETD-FMK staining-based flow cytometric analysis
[25] = tested on: Jurkat; test: Induction of apoptosis in human Jurkat T cells assessed as increase in phosphatidylserine level at 0.25 to 1 uM after 24 hrs by flow cytometric analysis; format: functional, cell-based
[26] = tested on: Jurkat; test: Growth inhibition in human Jurkat T cells assessed as suppression into cell cycle progression at 0.75 uM after 24 hrs by flow cytometric analysis; format: functional; settings: read-out: GI; procedure, shortened: as §1
[27] = tested on: Jurkat; test: Growth inhibition in human Jurkat T cells assessed as suppression into cell cycle progression at 2 uM after 24 hrs by flow cytometric analysis; format: functional; procedure, shortened: as §1
[28] = tested on: Jurkat; test: Induction of apoptosis in human Jurkat T cells assessed as decrease in membrane potential at 0.25 to 0.75 uM after 24 hrs by JC-1 staining-based flow cytometric analysis; format: functional, cell-based
[29] = tested on: Jurkat; test: Induction of apoptosis in human Jurkat T cells assessed as increase in apoptotic cells at 0.75 uM after 24 hrs by 7-AA staining-based flow cytometric analysis relative to sulforaphane
[30] = tested on: Jurkat; test: Cell cycle arrest in human Jurkat T cells assessed as accumulation at S phase at 0.25 to 0.5 uM after 24 hrs by flow cytometric analysis (reference value: 21%); format: functional; procedure, shortened: as §2
[31] = tested on: Jurkat; test: Induction of apoptosis in human Jurkat T cells assessed as increase in phosphatidylserine level at 2 uM after 24 hrs by flow cytometric analysis; format: functional, cell-based
Procedure, shortened: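 Jurkat T leukemia cells were exposed for 24 h. Aliquots of 2 × 10^4 cells were then stained with Guava Nexin Reagent, which contains Annexin V-PE for phosphatidylserine exposure and 7-AAD for membrane-permeable, necrotic cells. Staining ran 20 min at room temperature in the dark, followed by flow cytometry. Data are mean ± SEM of at least three independent experiments. Friedman test, Dunn's post test.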

[32] = tested on: Jurkat; test: Cell cycle arrest in human Jurkat T cells assessed as accumulation at S phase at 0.5 to 1 uM after 24 hrs by flow cytometric analysis (reference value: 20%); format: functional; procedure, shortened: as §2
[33] = tested on: Jurkat; test: Induction of apoptosis in human Jurkat T cells assessed as caspase 8 activation at 0.5 to 2 uM after 24 hrs by FAM-LETD-FMK staining-based flow cytometric analysis
[34] = tested on: Jurkat; test: Growth inhibition in human Jurkat T cells assessed as suppression into cell cycle progression at 4 uM after 24 hrs by flow cytometric analysis; format: functional; settings: read-out: GI; procedure, shortened: as §1
[35] = tested on: Jurkat; test: Induction of apoptosis in human Jurkat T cells assessed as decrease in membrane potential at 0.5 to 2 uM after 24 hrs by JC-1 staining-based flow cytometric analysis; format: functional, cell-based
[36] = tested on: Jurkat; test: Cell cycle arrest in human Jurkat T cells assessed as accumulation at G1 phase at 0.5 to 1 uM after 24 hrs by flow cytometric analysis (reference value: 63%); format: functional; procedure, shortened: as §2
[37] = tested on: Jurkat; test: Induction of apoptosis in human Jurkat T cells assessed as decrease in membrane potential at 1 uM after 24 hrs by JC-1 staining-based flow cytometric analysis; format: functional; set-up: scale not given: the % may be the effect or the level left
[38] = tested on: Jurkat; test: Cell cycle arrest in human Jurkat T cells assessed as accumulation at G2/M phase at 0.5 to 1 uM after 24 hrs by flow cytometric analysis; format: functional, cell-based; procedure, shortened: as §2
[39] = tested on: Jurkat; test: Induction of apoptosis in human Jurkat T cells assessed as increase in phosphatidylserine level at 0.5 to 4 uM after 24 hrs by flow cytometric analysis; format: functional, cell-based
[40] = tested on: Jurkat; test: Induction of apoptosis in human Jurkat T cells assessed as increase in necrotic cells at 4 uM after 24 hrs by 7-AA staining-based flow cytometric analysis; format: functional, cell-based
[41] = tested on: Jurkat; test: Growth inhibition in human Jurkat T cells assessed as suppression into cell cycle progression at 8 uM after 24 hrs by flow cytometric analysis; format: functional; settings: read-out: GI; procedure, shortened: as §1

SMILES | Activity [2] | Ratio IC50 [3] | Activity [4] | inhibition of growth at 1 µM [5] [%] | Activity [7] [%] | Activity [11] | IC50 [11] [µM] | Activity [13] | Activity [14] [%] | Activity [15] | Activity [16] [%] | Activity [18] [%] | further results
O=C1c2ccc3c4c(ccc(c24)C(=O)N1CCN=C=S)C(=O)N(CCN=C=S)C3=O | Dose-dependent effect | 17 | Dose-dependent effect | 40 | 100 | Dose-dependent effect | 0.89 | Dose-dependent effect | 100 | Active | 100 | 50.6 | Activity [1]: Active; Activity [6]: Active; Activity [8]: 66%; inhibition of growth at 1.5 µM [9]: 58%; Activity [10]: 68%; Activity [12]: Active; Activity [17]: Active; Activity [19]: Active; inhibition of growth at 3 µM [20]: 94%
O=C1c2ccc3c4c(ccc(c24)C(=O)N1CCCN=C=S)C(=O)N(CCCN=C=S)C3=O | Dose-dependent effect | 35 | Dose-dependent effect | 65 | 100 | Dose-dependent effect | 0.43 | Dose-dependent effect | 100 | Active | 100 | 47.1 | Activity [21]: Active; Activity [22]: 22%; Activity [23]: 68%; Activity [24]: 68%; Activity [25]: Active; inhibition of growth at 0.75 µM [26]: 30%; growth inhibition (GI) [27]: Active; Activity [28]: Active; fold change (FC) [29]: 40; Activity [30]: 13%
C[S+]([O-])CCCCN=C=S (stereo unspecified) [SULFORAPHANE] |  |  |  |  |  |  | 15 |  |  |  |  |  | 
CC[C@@]1(O)C(=O)OCc2c1cc1n(c2=O)Cc2cc3ccccc3nc2-1 |  |  |  |  |  |  |  |  |  |  |  |  | Activity [31]: Active
CN(C)CCN1C(=O)c2ccc3c4c(ccc(c24)C1=O)C(=O)N(CCN=C=S)C3=O | Dose-dependent effect | 8 | Dose-dependent effect |  | 100 | Dose-dependent effect | 1.91 | Dose-dependent effect | 100 | Active | 100 |  | Activity [32]: 15%; Activity [33]: 56%; inhibition of growth at 4 µM [34]: 40%; Activity [35]: Active; Activity [36]: 68%; Activity [37]: 53%; inhibition of growth at 2 µM ([27]; read-out: GI): 30%; Activity [38]: inactive; Activity [39]: Active; Activity [40]: Active; inhibition of growth at 8 µM [41]: 90%
